# ChEMBL document CHEMBL4270643, “Structure-based drug design: Synthesis and biological evaluation of quinazolin-4-amine derivatives as selective Aurora A kinase inhibitors” (Eur J Med Chem, 2018)
# Activity calls are given as the source filed them. No cut-off for these calls is given here.
# Experiments:
# [1] = target: Aurora kinase B (Homo sapiens, UniProt Q96GD4); test: Inhibition of Aurora B (unknown origin) using FAM-labelled peptide as substrate pretreated for 10 mins followed by substrate addition and measured after 60 mins by fluorescence assay
# How it was run: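 Kinase IC50 values are the mean of at least two independent experiments; selectivity is the Aurora A/B ratio of these IC50s.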
# [2] = species on record: Homo sapiens; test: Selectivity ratio of IC50 for Aurora B (unknown origin) to IC50 for Aurora A (unknown origin)
# [3] = tested on: HeLa; test: Antiproliferative activity against human HeLa cells after 48 hrs by CCK8 assay; assay type: functional, cell-based; conditions: Homo sapiens, HeLa, 48 h; read-out: IC50
# [4] = tested on: DU-145; test: Antiproliferative activity against human DU145 cells after 48 hrs by CCK8 assay; assay type: functional, cell-based; conditions: DU-145, 48 h
# [5] = tested on: MDA-MB-231; test: Antiproliferative activity against human MDA-MB-231 cells after 48 hrs by CCK8 assay; assay type: functional, cell-based; conditions: MDA-MB-231, 48 h
# [6] = tested on: MDA-MB-231; test: Cell cycle arrest in human MDA-MB-231 cells assessed as accumulation at G2/M phase after 24 hrs by propidium iodide staining based flow cytometry; assay type: functional
# How it was run: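 MDA-MB-231 cells exposed to test compound at indicated doses, MLN8237, or 0.1% DMSO control for 24 h; cell-cycle distribution, including G2/M and 4N/8N populations, read by flow cytometry.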
# [7] = tested on: MDA-MB-231; test: Induction of apoptosis in human MDA-MB-231 cells assessed as annexin-V positive cells at 2 uM after 48 hrs by Annexin-V-FITC/propidium iodide staining based flow cytometry (reference value: 15.46 +/- 1.18%); assay type: functional
# [8] = tested on: MDA-MB-231; test: Induction of apoptosis in human MDA-MB-231 cells assessed as annexin-V positive cells at 5 uM after 48 hrs by Annexin-V-FITC/propidium iodide staining based flow cytometry (reference value: 15.46 +/- 1.18%); assay type: functional
# [9] = tested on: MDA-MB-231; test: Induction of morphological changes in human MDA-MB-231 cells assessed as defects in chromosomal alignment at 1 uM by DAPI staining based microscopic analysis; assay type: functional, cell-based
# How it was run: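 MDA-MB-231 cells incubated 24 h with 1 µM compound or 0.1% DMSO; immunofluorescence imaging of centrosomes, spindles and nuclei at ×1000 to score spindle polarity and chromosome alignment at the metaphase plate.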
# [10] = tested on: MDA-MB-231; test: Antitumor activity against human MDA-MB-231 cells xenografted in BALB/c athymic nude mouse assessed as tumor growth inhibition at 30 mg/kg, ig administered every 2 days for 18 days relative to control; assay type: functional; conditions: MDA-MB-231, po, read-out: TGI
# How it was run: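 Nude mice with established MDA-MB-231 xenografts dosed intragastrically every 2 days for 18 days; vehicle control group; n=4 per group. Tumor volume estimated over time and compared by two-way repeated-measures ANOVA; dissected tumors weighed at end. Data as mean ±SD.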
# [11] = tested on: Mus musculus; test: Toxicity in BALB/c athymic nude mouse xenografted with human MDA-MB-231 cells assessed as effect on kidney weight at 30 mg/kg, ig administered every 2 days for 18 days measured post last dose; assay type: organism-based; conditions: in vivo, po
# How it was run: (§1)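 Xenograft-bearing nude mice dosed intragastrically every 2 days for 18 days; body weight tracked throughout. After treatment ended, liver, lung, kidney and spleen weighed in untreated, vehicle and dosed groups; unpaired two-tailed t-test; mean ±SD, n=4.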
# [12] = tested on: Mus musculus; test: Toxicity in BALB/c athymic nude mouse xenografted with human MDA-MB-231 cells assessed as effect on spleen weight at 30 mg/kg, ig administered every 2 days for 18 days measured post last dose; assay type: organism-based; conditions: in vivo, po; how it was run: as §1
# [13] = tested on: Mus musculus; test: Toxicity in BALB/c athymic nude mouse xenografted with human MDA-MB-231 cells assessed as effect on RBC level at 30 mg/kg, ig administered every 2 days for 18 days measured post last dose; assay type: organism-based; conditions: in vivo, po
# How it was run: (§2)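 After the 18-day intragastric course (every 2 days), blood cell counts taken from untreated, vehicle and dosed mice; groups compared by unpaired two-tailed t-test; mean ±SD, n=4.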
# [14] = tested on: Mus musculus; test: Toxicity in BALB/c athymic nude mouse xenografted with human MDA-MB-231 cells assessed as effect on HGB level at 30 mg/kg, ig administered every 2 days for 18 days measured post last dose; assay type: organism-based; conditions: in vivo, po; how it was run: as §2
# [15] = tested on: Mus musculus; test: Toxicity in BALB/c athymic nude mouse xenografted with human MDA-MB-231 cells assessed as effect on RDW-CV level at 30 mg/kg, ig administered every 2 days for 18 days measured post last dose; assay type: organism-based; conditions: in vivo, po; how it was run: as §2
# [16] = target: Voltage-gated inwardly rectifying potassium channel KCNH2 (Homo sapiens, UniProt Q12809); test: Inhibition of human ERG expressed in CHO cells at -80 mV holding potential by whole-cell patch clamp method; assay type: cell-based
# Sequence of Voltage-gated inwardly rectifying potassium channel KCNH2 (Q12809 whole entry): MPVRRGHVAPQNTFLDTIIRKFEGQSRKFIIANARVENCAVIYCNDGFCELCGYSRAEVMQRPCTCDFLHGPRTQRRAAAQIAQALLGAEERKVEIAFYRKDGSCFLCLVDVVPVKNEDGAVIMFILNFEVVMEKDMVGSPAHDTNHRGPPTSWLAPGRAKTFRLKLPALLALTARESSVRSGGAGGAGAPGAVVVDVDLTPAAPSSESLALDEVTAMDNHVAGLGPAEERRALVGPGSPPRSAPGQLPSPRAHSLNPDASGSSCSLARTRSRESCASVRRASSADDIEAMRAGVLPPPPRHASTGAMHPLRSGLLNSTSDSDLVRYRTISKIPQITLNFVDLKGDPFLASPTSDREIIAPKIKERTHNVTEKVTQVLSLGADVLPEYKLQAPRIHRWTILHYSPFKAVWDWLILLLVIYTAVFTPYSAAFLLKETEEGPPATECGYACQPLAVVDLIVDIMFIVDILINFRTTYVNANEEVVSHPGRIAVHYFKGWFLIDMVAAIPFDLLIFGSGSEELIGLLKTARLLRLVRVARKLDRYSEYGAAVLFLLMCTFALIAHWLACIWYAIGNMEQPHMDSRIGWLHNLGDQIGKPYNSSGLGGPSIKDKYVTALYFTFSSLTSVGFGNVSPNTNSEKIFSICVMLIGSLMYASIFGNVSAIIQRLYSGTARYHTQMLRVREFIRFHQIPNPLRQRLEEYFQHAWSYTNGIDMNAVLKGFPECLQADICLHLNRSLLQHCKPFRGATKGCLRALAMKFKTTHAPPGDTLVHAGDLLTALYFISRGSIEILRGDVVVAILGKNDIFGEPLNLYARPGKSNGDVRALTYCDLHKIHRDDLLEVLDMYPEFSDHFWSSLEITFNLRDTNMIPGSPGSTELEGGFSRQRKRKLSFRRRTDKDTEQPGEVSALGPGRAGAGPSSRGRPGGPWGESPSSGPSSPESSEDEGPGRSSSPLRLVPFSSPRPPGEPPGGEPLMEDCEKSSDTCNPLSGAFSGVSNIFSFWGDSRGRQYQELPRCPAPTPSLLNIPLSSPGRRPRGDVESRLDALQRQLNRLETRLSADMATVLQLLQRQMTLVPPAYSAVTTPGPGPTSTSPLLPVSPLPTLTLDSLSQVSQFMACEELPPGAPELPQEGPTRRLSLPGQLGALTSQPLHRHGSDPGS
# Sequence of Aurora kinase B (Q96GD4 whole entry): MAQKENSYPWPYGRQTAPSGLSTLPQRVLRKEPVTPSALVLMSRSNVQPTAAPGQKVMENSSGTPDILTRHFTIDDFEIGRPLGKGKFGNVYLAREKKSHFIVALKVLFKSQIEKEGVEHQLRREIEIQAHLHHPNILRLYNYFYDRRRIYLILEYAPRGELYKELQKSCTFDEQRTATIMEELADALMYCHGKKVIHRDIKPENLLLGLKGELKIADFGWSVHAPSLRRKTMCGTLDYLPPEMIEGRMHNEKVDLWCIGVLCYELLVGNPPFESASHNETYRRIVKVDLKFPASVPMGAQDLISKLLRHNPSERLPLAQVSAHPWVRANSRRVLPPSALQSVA
smiles,measurement,setting,value
CCOC(=O)C1CCN(c2ccc3c(Nc4cc(C)[nH]n4)nc(-c4ccccc4)nc3c2)CC1,IC50,[1],2520 nM
same,Ratio IC50,[2],66
same,IC50,[3],450 nM
same,IC50,[4],2050 nM
same,IC50,[5],1190 nM
same,Activity,[6],Dose-dependent effect
same,Activity,[7],42.33%
same,Activity,[8],47.1%
same,Activity,[9],Active
same,inhibition in vivo at 30 mg/kg,[10],45%
same,Activity,[11],Non-Toxic
same,Activity,[12],Non-Toxic
same,Activity,[13],Non-Toxic
same,Activity,[14],Non-Toxic
same,Activity,[15],Non-Toxic
same,IC50,[16],> 10000 nM
